In ChEMBL document CHEMBL1149350, “Synthesis of novel chemical probes for the study of tanshinone binding proteins” (Bioorg Med Chem Lett, 2006) one finds Activity and IC50 data, which are given here for 10 compounds.

The source made the active and inactive calls. No cut-off for these calls is given here.

Assay [1] deals with RAW264.7. In words: Antiproliferative activity against RAW 264.7 cells in RANKL-induced osteoclastogenesis. The format is functional, cell-based. As to conditions: Mus musculus.
Assay [2] relates to RAW264.7. The assay is described as follows: Inhibition of TRAP activity in RANKL-induced osteoclastogenesis in RAW 264.7 cells. Type of assay: functional, cell-based. As to conditions: Mus musculus. The method in brief:
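RAW264.7 cells seeded at 1 × 10³/well in α-MEM/10% FBS with 100 ng/ml RANKL; compounds added next day. On day 4 multinucleated cells fixed (10% formalin 10 min, 95% ethanol 1 min) and dried, then given 50 mM citrate pH 4.6 with 10 mM tartrate and 5 mM p-nitrophenylphosphate for 30 min. Stopped in 0.1 N NaOH, A410 read; triplicate; IC50 from mean % of control.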

Regarding `CCC(=O)O[C@H]1CCc2c(ccc3c2C(=O)C(=O)c2c(C)coc2-3)C1(C)C`, the result in assay [1] was inactive. The IC50 (commonly the concentration that inhibits the measured activity by half) in assay [2] amounted to 16.7 µM.
Regarding `Cc1coc2c1C(=O)C(=O)c1c-2ccc2c1CC[C@H](OC(=O)c1ccccc1)C2(C)C`, the outcome in assay [1] was inactive. The IC50 in assay [2] was 19.1 µM.
Turning to `Cc1coc2c1C(=O)C(=O)c1c-2ccc2c1CC[C@H](O)C2(C)C`, the IC50 is above 20 µM in assay [1] and 12.8 µM in assay [2].
Consider `Cc1coc2c1C(=O)C(=O)c1c-2ccc2c1CCCC2(C)C` [TANSHINONE IIA], for which the outcome in assay [1] was inactive. This compound came in with an IC50 in assay [2] of 18.2 µM.
Turning to `Cc1coc2c1C(=O)C(=O)c1c-2ccc2c1CCCC2(C)CO` (stereo not given) [TANSHINONE IIB], the IC50 in assay [1] was above 20 µM; in assay [2] it was 15.6 µM.
For `Cc1coc2c1C(=O)C(=O)c1c-2ccc2c1CC[C@H](OCCOC(=O)COc1cccc(C3(C(F)(F)F)N=N3)c1)C2(C)C`, the IC50 was above 20 µM in assay [1] and 18 µM in assay [2].
The corresponding values for `Cc1coc2c1C(=O)C(=O)c1c-2ccc2c1CC[C@H](OCCOC(=O)CCCCC1SCC3NC(=O)NC31)C2(C)C` (stereo not given in full) are 18.7 µM and 9.56 µM.
In the case of `Cc1coc2c1C(=O)C(=O)c1c-2ccc2c1CCCC2(C)COC(=O)COCCOC(=O)COc1cccc(C2(C(F)(F)F)N=N2)c1` (stereo not given), the IC50 in assay [1] is above 20 µM; in assay [2], 15 µM.
Consider `Cc1coc2c1C(=O)C(=O)c1c-2ccc2c1CC[C@H](OCCO)C2(C)C`, for which the outcome in assay [1] was inactive. In addition, in assay [2], the IC50 was determined as 10.2 µM.
On to `Cc1coc2c1C(=O)C(=O)c1c-2ccc2c1CCCC2(C)COC(=O)COCCOC(=O)CCCCC1SCC2NC(=O)NC21` (stereo not given), for which the IC50 in assay [1] was 18.3 µM; in assay [2], 12.4 µM.
